This passage reports cytotoxicity results from ChEMBL document CHEMBL4513216, “Probing the Open Global Health Chemical Diversity Library for Multistage-Active Starting Points for Next-Generation Antimalarials” (ACS Infect Dis, 2020).

Molecules are shown by their SMILES.

A short description of this data set: Toxicity liver stage against HepG2, at 10uM. It counts as cell-based. Also noted: test concentration 10 uM, cell line HepG2-A16-CD81EGFP. As to conditions: human, HepG2-A16-CD81EGFP cells; read-out: INHIBITION
The method in brief: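 Uninfected HepG2-A16-CD81EGFP cells, 3 × 10^3 per well, 1536-well, plated on prespotted compound at 10 μM final, parasite-free screening media added to match infected plates; puromycin 10 μM positive, DMSO 0.5% negative; run in parallel with 48 h PbLuc assay at 37 °C, 5% CO2; viability by CellTiter-Glo luminescence, normalized to controls.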
On to `CC(=O)Cn1ncc(N2CCOCC2)cc1=O`, for which the cytotoxicity at 10 µM was 7.26%.
Regarding `CC(=O)N1CCC(N2CC[C@H](c3nc4cc(F)ccc4o3)C2)CC1`, the cytotoxicity at 10 µM was 2.23%.
For `CC(C)C[C@@H]1N[C@H](C(=O)NC(C)C)Cc2c[nH]c3cccc1c23`, the cytotoxicity at 10 µM was determined as 7.37%.
With `COc1cccc(-c2nc(CC(=O)NC3(C)CCS(=O)(=O)C3)cs2)c1` (stereo unspecified), the cytotoxicity at 10 µM worked out at 19%.
Regarding `COc1cc(N2CCc3ncnc(-c4ccoc4)c3CC2)ncn1`, the cytotoxicity at 10 µM was 14.9%.
Then `Cc1oncc1C(=O)N1CC[C@H]2CO[C@H](CN3CCCC3)[C@H]2C1`, with 10.8%.
In the case of `COCCNC(=O)[C@H]1CC[C@@H]2[C@@H](CCN2S(C)(=O)=O)O1` it was -8.87%; in that of `CCn1ncc2c1C(COC)CN(S(=O)(=O)C1CC1)C2` (stereo unspecified), 11.1%.
`Cc1cnc(N2CCC3(CCCN(c4ncc(F)cn4)C3)C2)nc1` (stereo unspecified): the cytotoxicity at 10 µM was -124%.
Then `Cc1nc(CN2C(=O)COC3(CCN(C(N)=O)CC3)C2C)cs1` (stereo unspecified), with -130%; and `COCCC(=O)N1CCC2(CCN(Cc3ccc(OC)c(F)c3)C2)C1` (stereo unspecified), with 9.75%.
In the case of `Cc1nc(N2CCCC2)nc2c1CCN(C(=O)CC1CCCC1)CC2` it was 0.457%; in that of `CS(=O)(=O)CC(=O)N1C[C@@H]2COC[C@]2(c2nnc(C3CC3)o2)C1`, -13.1%; in that of `Cc1nn(C)cc1-c1cc(C(F)(F)F)nn1CCC#N`, 3.65%.
In the case of `CCn1nc(C)c2nc(C(C)C)nc(N3CCN(C)CC3)c21` it was -2.45%; in that of `CCCn1cc(Cl)c(C(=O)N2C[C@@H](O)[C@H](Oc3ccccc3)C2)n1`, 5.31%; in that of `Cn1cc(CN(Cc2ccccn2)Cc2ccccc2Cl)cn1`, -2.48%.
With `Cc1c[nH]c(C2COCCN2C(=O)c2ccc(=O)[nH]n2)n1` (stereo unspecified), the cytotoxicity at 10 µM is -8.77%.
Consider `Cc1ccccc1CC(=O)N(C)CC1(O)CCCN(c2ccccn2)C1` (stereo unspecified), for which the cytotoxicity at 10 µM was -18.3%.
For the compound `NC(=O)Nc1cc(F)ccc1SCC(F)F`, the cytotoxicity at 10 µM is 0.0687%.
For `COCCN1CCN(CC2(O)CCCCC2)CC1`, the cytotoxicity at 10 µM stood at 7.04%.
Consider `NC1(c2nc(-c3ccccc3)cc(=O)[nH]2)CCCCC1`, for which the cytotoxicity at 10 µM turned out to be 7.25%.
In the case of `N#Cc1ccc(Cl)cc1NCC1CCOC1` (stereo unspecified), the cytotoxicity at 10 µM worked out at 3.09%.
In the case of `CN1CCC(NC(=O)Nc2cnn(-c3ccccc3Cl)c2)CC1`, the cytotoxicity at 10 µM is -5.5%.
In the case of `Cc1cc(C)n(C2CCCN(C(=O)CN(C)C3CC3)C2)n1` (stereo unspecified) it was -1.91%; in that of `Cc1noc(C)c1NC(=O)N1CCC(NC(=O)OC(C)(C)C)CC1`, 4%; in that of `CCOc1ccc(Cl)c(C(=O)N2CCCC(c3ccn[nH]3)C2)n1` (stereo unspecified), 1.58%.
Then `Cc1nn(C)c(Cl)c1S(=O)(=O)N(CC(N)=O)CC(C)C`, with 8.18%; and `Cc1cccc(N2CCN(CCC(=O)NCc3nnc[nH]3)CC2)c1`, with -6.26%.
Then `CC(C)c1nsc(N2CCOC3(CCCC3)C2)n1`, with 0.243%; and `N#CCCNC(=O)CSc1ccc(F)cc1F`, with 3.94%.
`O=C(CCc1ccc2c(c1)OCO2)Nc1cccnc1-n1cncn1`: the cytotoxicity at 10 µM was determined as 4.98%.
For the compound `COc1ccc(OC(F)F)c(NCC(=O)NCC(=O)N2CCCC2)c1`, the cytotoxicity at 10 µM is -0.77%.
Take `O=C(NCc1ccccc1CN1CCOCC1)Nc1nncs1`: the cytotoxicity at 10 µM stood at 14.3%.
For `Cc1cccc(C2(CNC(C)c3nnc(C)o3)CCCC2)c1` (stereo unspecified), the cytotoxicity at 10 µM is 6.73%.
`O=C(NCCC1CCN(CC(F)(F)F)CC1)C1CCCOC1` (stereo unspecified): the cytotoxicity at 10 µM worked out at 1.51%.
Turning to `CC(CCNC(=O)NCCNc1cnccn1)c1ccccc1` (stereo unspecified), the cytotoxicity at 10 µM was -4.08%.
With `CN1CCC(NC(=O)Nc2ccc(F)c(Br)c2)C1=O` (stereo unspecified), the cytotoxicity at 10 µM is -137%.
On to `COCCN(Cc1ccco1)Cc1nc(-c2ccccc2)no1`, for which the cytotoxicity at 10 µM was found to be 6.4%.
For the compound `CCc1nc(CC(=O)NC(C#N)CC)cs1` (stereo unspecified), the cytotoxicity at 10 µM amounted to 10.3%.
Then `COc1ccc(-c2noc(C3CCS(=O)(=O)C3)n2)cc1OC` (stereo unspecified), with 5.4%.
As for `CC(NCCCC#N)c1ccc(-c2ccncc2)cc1` (stereo unspecified), the cytotoxicity at 10 µM is -1.93%.
For the compound `C1CN(c2nc(C3CC3)no2)CCN(C2CCOCC2)C1`, the cytotoxicity at 10 µM came out at 0.442%.
In the case of `CCN(C(=O)CCc1ccc2[nH]ccc2c1)C1CC(=O)NC1=O` (stereo unspecified), the cytotoxicity at 10 µM is -8.96%.
In the case of `Cc1nc(CN2CC(CO)Oc3ccccc32)sc1C` (stereo unspecified) it was 0.918%.
For `Cc1cnn(CC2CCCN2CC(=O)N(C)Cc2ccc(C)o2)c1` (stereo unspecified), the cytotoxicity at 10 µM is -7.19%.
Then `CCN1CCN(S(=O)(=O)c2ncn(C)c2Cl)CC1`, with 20.9%; and `COc1ccc(NC(C)C(=O)N2CCN(Cc3ccccc3)CC2)cn1` (stereo unspecified), with 1.26%; and `O=C(C1CCC1)N1CCC2(CC1)OCCO2`, with 4.93%.
In the case of `O=C(c1ccnnc1)N1CCN2C[C@H](Oc3cccnc3)C[C@H]2C1` it was 1.43%.
In the case of `CN(Cc1cc2n(n1)CCN(C(=O)c1cccnc1)C2)Cc1nccs1` it was 1.2%; in that of `COc1cccc(OCCCc2cncc(C(N)=O)c2)c1`, -124%.
On to `CCc1ccc(C(=O)N2CC[C@](C)(O)C(C)(C)C2)[nH]1`, for which the cytotoxicity at 10 µM was determined as 2.43%.
In the case of `Cc1ccc2nc(C(=O)N3C[C@@H](C(=O)O)[C@H](c4cccnc4)C3)cn2c1` it was 2.98%; in that of `Cc1nc2c(c(N3C[C@@H](C)[C@@](C)(O)C3)n1)CCC2`, 9.74%.
For `CNc1nc(C(=O)N2CCCN(c3ccnc(C)c3)CC2)cs1`, the cytotoxicity at 10 µM turned out to be 6.37%.
In the case of `CC(=O)N1CCc2c(nc(N(C)C)nc2N(C)CCC2CCCCO2)C1` (stereo unspecified) it was -7.97%; in that of `O=C(N[C@@H]1CCNC[C@H]1O)c1ccc(O)c(Cl)c1`, -5.46%; in that of `Cn1cccc1C(=O)N1CCC(c2nnc(Cn3ccnc3)n2C)CC1`, -114%.
For `CCC(NS(=O)(=O)c1ccc(C(=O)NC2CC2)cc1)c1cnn(C)c1` (stereo unspecified), the cytotoxicity at 10 µM is 7.64%.
As to `CCCc1cc(C(=O)N2CCC3(CCCNC3=O)C2)cs1` (stereo unspecified), the cytotoxicity at 10 µM was -142%.
Consider `CC(=O)c1c(C)nn(CC(=O)N2Cc3cnc(C(C)(C)C)nc3C2)c1C`, for which the cytotoxicity at 10 µM was -0.539%.
Then `CCNc1ncc(C(=O)NCc2csc(-c3cnccn3)n2)cn1`, with 0.185%; and `O=c1[nH]cnc2c1CCN(S(=O)(=O)c1ccc(OC(F)(F)F)cc1)C2`, with 1.61%.
In the case of `CN(Cc1nccn1C)CC1CCOc2ccccc2C1` (stereo unspecified) it was -2.77%; in that of `CCCc1nnc(N2CCC3(CC2)CC(=O)NC(=O)C3)o1`, 3.06%; in that of `O=C(O)Cc1cccc(-n2ccnc2-c2ccc(F)c(Cl)c2)c1`, 2.17%.
In the case of `CCN(CCn1cccn1)Cc1nc(-c2cccs2)oc1C` it was -0.179%; in that of `Cc1cc(F)ccc1CN1CCC(O)(CN2CCCCC2)C1` (stereo unspecified), 14.8%.
In the case of `O=C(O)c1c[nH]c2cc(NS(=O)(=O)c3cccc(F)c3F)ccc12`, the cytotoxicity at 10 µM was 5.08%.
In the case of `CC(Cc1ccco1)NC(=O)Nc1cccnc1` (stereo unspecified), the cytotoxicity at 10 µM was -6.78%.
For the compound `CN(C(=O)NCc1ccsc1)C1CCN(c2ccccc2)C1=O` (stereo unspecified), the cytotoxicity at 10 µM was -5.63%.
For the compound `Cc1cc(C(=O)NCc2ccnc(OCC(F)(F)F)c2)no1`, the cytotoxicity at 10 µM is -7.98%.
In the case of `CCOC1CCN(C(=O)NCCc2ccn(-c3ccccc3)n2)CC1` it was -0.088%.
As to `COc1ncccc1CNCc1c(C)nn(C)c1N1CCOCC1`, the cytotoxicity at 10 µM is -11.1%.
Regarding `CCc1nnsc1C(=O)N1CCCN(Cc2ccccc2)CC1`, the cytotoxicity at 10 µM was found to be 7.57%.
`N#Cc1ccc(CC(=O)N2CCCC(n3cccn3)C2)cc1` (stereo unspecified): the cytotoxicity at 10 µM was -1.95%.
Then `COc1ccc(C(=O)N(C)Cc2cc(C)on2)c(F)c1`, with -5.2%; and `CCN1CCN(C(=O)C(C)N2CCN(Cc3nccn3C)CC2)CC1` (stereo unspecified), with -6.34%.
In the case of `CCn1ccnc1CN1CCN(CC(O)Cn2cccn2)CC1` (stereo unspecified) it was -5.97%; in that of `Fc1ccc(F)c(CN2CCC(c3n[nH]c4ncccc34)CC2)c1`, -25.4%; in that of `Cn1ccnc1CN1CCN2C[C@H](Oc3cncnc3)C[C@H]2C1`, 8.71%.
Turning to `Cc1ccc(N2C[C@H]3CCC[C@@H](CN(C)C)[C@H]3C2)nn1`, the cytotoxicity at 10 µM came to 8.82%.
In the case of `CC1c2ncc(CN3CCN(C)CC3)n2CCN1CC1CC1` (stereo unspecified) it was -20.3%; in that of `CN1C[C@@H]2CN(C(=O)NCc3cccc(F)c3)CCC[C@]2(C(=O)O)C1`, 1.14%.
In the case of `O=C(O)[C@]12CCCN(Cc3ccsc3)C[C@H]1CN(c1ncccn1)C2` it was -144%.
For `CN(C)CCOCC1CN(C(=O)c2ccsc2)Cc2ccnn2C1` (stereo unspecified), the cytotoxicity at 10 µM is -0.0653%.
Consider `COCCN1C[C@@H](C)[C@@]2(COCCN(C(=O)c3cccc(C)n3)C2)C1`, for which the cytotoxicity at 10 µM was determined as 7.13%.
In the case of `Cc1cnc(C(=O)N2CCCn3c(nc(CN(C)C)cc3=O)C2)cn1` it was -5.93%; in that of `Cc1noc(C)c1CN1C[C@H](OCc2ccncc2)[C@H]2OCCC[C@H]21`, 9.98%.
With `Cc1ccsc1C(=O)N1CCCn2c(nc(CN(C)C)cc2=O)C1`, the cytotoxicity at 10 µM is -0.385%.
In the case of `O=C(N1CCCO1)[C@@]12CCO[C@@H]1CCN(Cc1ccccc1)C2`, the cytotoxicity at 10 µM was -13.6%.
In the case of `CC(C)C(=O)N1CCN(Cc2cnn(C)c2)CC2(CC(=O)N(C)C2)C1` (stereo unspecified) it was 3.42%; in that of `c1cnc(N2CCC3(CCN(CC4CCOC4)CC3)C2)nc1` (stereo unspecified), -5.56%; in that of `Cc1nc(CN2C(=O)COC3(CCN(CC4CC4)CC3)C2C)cs1` (stereo unspecified), -131%.
Then `Cc1nc(N2CCCC2)nc2c1CN(C(C)C)CC2`, with -6.85%.
